The text below walks through data of PubChem BioAssay.

Assay [1] in a line: Her2 expression decrease, cell viability multiplex – SKBR3 breast tumor cells, AlphaScreen, ATP viability, primary screen (AID 461;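 active = Her2 level under about 52% in both replicate screens, with viability over 70% of control, limit read from the data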;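 as to Her2 level: lower value means less Her2 protein in the cells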;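 as to viability: percent of carrier control wells set as 100% viability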). The settings on record: SKBR3 Her2 protein level, 18-24 h, measured here: SKBR3 viability, ATP luminescence, at 10 µM.
Assay [2] concerns the target Receptor tyrosine-protein kinase erbB-2 (Homo sapiens) (UniProt P04626). Described as above. The settings on record: 18-24 h, at 10 µM, stronger effect = lower value.
The nature of assay [3]: reduced viability of SK-BR-3 breast cancer cells – cell-based, 24 h, human, pilot screen (AID 572;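 active = viability at or below 10% of carrier control in both of two separate runs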;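 also: compound exposure lasted between 18 and 24 h rather than exactly 24 h; 100% = carrier-treated control wells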). The settings on record: SK-BR-3 viability, CellTiter-Glo luminescence, at 10 µM, stronger effect = lower value.
Assay [4] can be described thus: HUVEC growth inhibition – cell-based, human, primary screen (AID 575;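 active = viability at or below 30% in both replicate assays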;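 also: 100% = median of untreated cell wells with 0.1% DMSO on each plate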). The settings on record: HUVEC proliferation, CellTiter-Glo luminescence, 72 h; at 10 µM; stronger effect = lower value. Put shortly: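 material = primary HUVEC, no more than 12 passages | input = 1250 cells per well | controls = vehicle and MePR control wells | measured by = CTG luminescence | times = 72 h compound incubation | format = collagen-coated 384-well format | read-out = % viability vs DMSO wells | doses = single 10 µM dose, 0.1% DMSO, from 5x medium stock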

Assay [5] in a line: H69AR cell proliferation blockers – human, duplicate replicates, primary screen (AID 580;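 active = viability at or under a set limit in both replicates, limit being median viability minus 3 SD, cut at about 48% in these data, passing the limit was not always enough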;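 also: 100% = mean luminescence of untreated wells and 0% = no signal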). The settings on record: H69AR lung tumor cells viability, ATP luminescence, 72 h; at 10 µM; stronger effect = lower value.
Assay [6] is described as follows: MRP1 drug-resistance reversers in H69AR cells – cell-based, doxorubicin co-treatment, pilot screen (AID 601). The settings on record: CellTiter-Glo, 72 h, at 10 µM; for differential viability (reversal): stronger effect = higher value.
Assay [7] in a line: yeast transport mutant growth inhibition pilot in 384-well plates, post-Golgi transport modulator project (AID 636; in the data active = inhibition above about 31%). The settings on record: absorbance 615 nm, about 18 h, stronger effect = higher value.
Assay [8] is described as follows: growth suppression of yeast trafficking mutant, preliminary HTS, modulators of trafficking downstream of Golgi apparatus project, 1536-format plate, OD 615 nm (AID 637; in the data active = inhibition above about 30%). The settings on record: yeast transport mutant growth, absorbance 615 nm, 18 h; stronger effect = higher value.
[9] abbreviates: H69AR cells + 2 uM doxorubicin, measured here: viability with 2 uM doxorubicin, stronger effect = lower value.
[10] abbreviates: H69AR cells, compound alone cytotoxicity.

Active and inactive are the calls of the source.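 The calls were made as follows, unless noted: active = viability loss from added drug above about 55%, and viability with drug at most 40%, in both replicates (limit read from the data, passing the limit was not always enough); inconclusive = both conditions met in only one replicate; inactive = neither replicate meets both conditions.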

Sequence of Receptor tyrosine-protein kinase erbB-2 (Homo sapiens) (P04626 whole entry, looked up): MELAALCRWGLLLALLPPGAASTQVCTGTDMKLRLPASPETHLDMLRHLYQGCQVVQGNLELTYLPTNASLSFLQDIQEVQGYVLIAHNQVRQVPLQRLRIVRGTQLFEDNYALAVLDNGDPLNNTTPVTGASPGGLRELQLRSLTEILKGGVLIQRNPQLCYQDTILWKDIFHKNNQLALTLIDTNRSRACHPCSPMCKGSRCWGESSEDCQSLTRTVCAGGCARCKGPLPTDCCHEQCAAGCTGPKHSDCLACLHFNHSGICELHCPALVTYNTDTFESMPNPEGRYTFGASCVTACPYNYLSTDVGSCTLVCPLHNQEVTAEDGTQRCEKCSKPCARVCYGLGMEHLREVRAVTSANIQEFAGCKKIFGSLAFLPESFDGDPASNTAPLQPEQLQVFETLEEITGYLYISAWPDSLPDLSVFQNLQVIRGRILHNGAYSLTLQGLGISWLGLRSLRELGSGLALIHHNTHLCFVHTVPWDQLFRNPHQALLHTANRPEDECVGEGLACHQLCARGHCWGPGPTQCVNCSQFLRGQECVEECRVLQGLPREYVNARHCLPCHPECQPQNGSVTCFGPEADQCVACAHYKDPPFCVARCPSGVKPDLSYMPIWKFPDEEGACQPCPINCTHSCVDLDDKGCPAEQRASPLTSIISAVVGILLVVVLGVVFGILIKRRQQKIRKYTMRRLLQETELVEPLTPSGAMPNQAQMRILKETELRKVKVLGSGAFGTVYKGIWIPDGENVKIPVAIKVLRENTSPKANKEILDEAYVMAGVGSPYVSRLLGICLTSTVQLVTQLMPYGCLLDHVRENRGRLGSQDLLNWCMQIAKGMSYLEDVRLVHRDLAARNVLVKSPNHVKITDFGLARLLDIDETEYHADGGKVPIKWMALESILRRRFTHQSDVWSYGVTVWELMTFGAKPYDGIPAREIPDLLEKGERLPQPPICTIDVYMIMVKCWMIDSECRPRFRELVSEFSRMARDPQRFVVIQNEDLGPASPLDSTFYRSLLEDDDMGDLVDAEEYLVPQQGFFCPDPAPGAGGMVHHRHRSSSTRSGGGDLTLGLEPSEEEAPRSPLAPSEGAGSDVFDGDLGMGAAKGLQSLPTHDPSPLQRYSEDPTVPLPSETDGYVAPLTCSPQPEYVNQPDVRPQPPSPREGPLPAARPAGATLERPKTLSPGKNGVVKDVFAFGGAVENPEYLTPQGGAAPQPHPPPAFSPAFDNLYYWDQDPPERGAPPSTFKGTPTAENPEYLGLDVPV

For `CCOC(=O)N1CCC(NC(=O)C2CCCN2C(=O)OCc2ccccc2)CC1` (stereo not given), the viability (in general, a read-out of living cells in per cent, often relative to untreated cells) in assay [1] was 93%; in assay [3], 93% (inactive); in assay [4], 103% (inactive); in assay [5], 90.7% (inactive); in assay [6] (setting [9]) it was 93%; in assay [6] (setting [10]), 90.7%. For the same molecule, in assay [2], the Her2 level was 106% (inactive). Further, the differential viability (reversal) in assay [6] (H69AR cells + 2 uM doxorubicin) is -2.27% (inactive). Moreover, the inhibition (usually the drop in the measured response relative to a control, in per cent) was 2.89% (inactive) in assay [7] and -7.1% (inactive) in assay [8].

On to `O=C(Nc1ccc(S(=O)(=O)N2CCc3ccccc32)cc1)c1ccc2c(c1)OCO2`, for which the viability is 77% in assay [1]; 77% (inactive) in assay [3]; 76.7% (inactive) in assay [4]; 103% (inactive) in assay [5]; 100% in assay [6] (setting [9]); 103% in assay [6] (setting [10]). In assay [2], the Her2 level is 75.5% (inactive). The differential viability (reversal) in assay [6] (H69AR cells + 2 uM doxorubicin) was 2.24% (inactive). Besides, the inhibition was 3.51% (inactive) in assay [7] and -8.73% (inactive) in assay [8].

Consider `CCOc1ccc(-c2nc(S(=O)(=O)c3ccccc3)c(NCc3cccnc3)o2)cc1`, for which the viability in assay [1] was 97%; in assay [3], 97% (inactive); in assay [4] it was 94.2% (inactive); in assay [5], 97.6% (inactive); in assay [6] (setting [9]), 91.4%; in assay [6] (setting [10]), 97.6%. Further, the Her2 level in assay [2] was 94% (inactive). Besides, the differential viability (reversal) in assay [6] (H69AR cells + 2 uM doxorubicin) is 6.18% (inactive). The inhibition was 1.33% (inactive) in assay [7] and -1.13% (inactive) in assay [8].

As for `NS(=O)(=O)c1ccc(NC(=O)N[C@@H](Cc2ccccc2)C(=O)O)cc1`, the viability was 82.5% in assay [1]; 82.5% (inactive) in assay [3]; 95.6% (inactive) in assay [4]; 97.6% (inactive) in assay [5]; 92.6% in assay [6] (setting [9]); 97.6% in assay [6] (setting [10]). For the same molecule, in assay [2], the Her2 level was 95.5% (inactive). In assay [6] (H69AR cells + 2 uM doxorubicin), the differential viability (reversal) was 5% (inactive). Besides, the inhibition in assay [7] was -3.73% (inactive); in assay [8], 4.52% (inactive).

As to `COc1ccc(-c2noc(-c3ccccc3C(=O)Nc3cccnc3)n2)cc1`, the viability in assay [1] is 109%; in assay [3], 109% (inactive); in assay [4], 106% (inactive); in assay [5], 86.5% (inactive); in assay [6] (setting [9]), 73.3%; in assay [6] (setting [10]), 86.5%. The Her2 level in assay [2] was 98.5% (inactive). Also, the differential viability (reversal) in assay [6] (H69AR cells + 2 uM doxorubicin) is 13.2% (inactive). Also, the inhibition is -1.17% (inactive) in assay [7] and 0.79% (inactive) in assay [8].

Consider `CCCCOc1ccc(-c2nnn(C(C)(C)C(=O)OC)n2)cc1`, for which the viability was 96% in assay [1]; 96% (inactive) in assay [3]; 86% (inactive) in assay [4]; 92.2% (inactive) in assay [5]; 99.3% in assay [6] (setting [9]); 92.2% in assay [6] (setting [10]). Moreover, in assay [2], the Her2 level is 107% (inactive). Moreover, in assay [6] (H69AR cells + 2 uM doxorubicin), the differential viability (reversal) is -7.05% (inactive). For the same molecule, the inhibition is -0.91% (inactive) in assay [7] and -4.29% (inactive) in assay [8].

`O=c1/c(=C/c2ccco2)sc2nc(-c3ccccc3Br)nn12`: the viability in assay [1] is 97%; in assay [3], 97% (inactive); in assay [4] it was 99.8% (inactive); in assay [5], 92.4% (inactive); in assay [6] (setting [9]) it was 87.9%; in assay [6] (setting [10]), 92.4%. The Her2 level in assay [2] is 89.5% (inactive). Also, in assay [6] (H69AR cells + 2 uM doxorubicin), the differential viability (reversal) is 4.5% (inactive). Also, the inhibition is -6.8% (inactive) in assay [7] and 1.64% (inactive) in assay [8].

Turning to `CCNC(=O)C1CC(=O)N(Cc2ccc3c(c2)OCO3)C(=Nc2ccc(OCC)cc2)S1` (stereo not given), the viability in assay [1] is 94.5%; in assay [3], 94.5% (inactive); in assay [4], 48.6% (inactive); in assay [5] it was 66.1% (inactive); in assay [6] (setting [9]) it was 63.1%; in assay [6] (setting [10]), 66.1%. In addition, the Her2 level in assay [2] was 76% (inactive). Besides, in assay [6] (H69AR cells + 2 uM doxorubicin), the differential viability (reversal) is 2.95% (inactive). Moreover, the inhibition in assay [7] was -2.11% (inactive); in assay [8], 6.89% (inactive).

For `CCCCCCC(=O)c1c(C)[nH]c(C(=O)OCC)c1C`, the viability in assay [1] is 98%; in assay [3], 98% (inactive); in assay [4], 60.2% (inactive); in assay [5], 92.7% (inactive); in assay [6] (setting [9]), 85.8%; in assay [6] (setting [10]), 92.7%. For the same molecule, the Her2 level in assay [2] is 86.5% (inactive). The differential viability (reversal) in assay [6] (H69AR cells + 2 uM doxorubicin) was 6.9% (inactive). Also, the inhibition in assay [7] is -5.73% (inactive); in assay [8] it was 4.03% (inactive).

Turning to `Cc1cc(NCCN2CCOCC2)n2nc(C)c(-c3ccccc3)c2n1`, the viability in assay [1] was 102%; in assay [3], 102% (inactive); in assay [4] it was 91.1% (inactive); in assay [5] it was 96.4% (inactive); in assay [6] (setting [9]) it was 83.6%; in assay [6] (setting [10]) it was 96.4%. Moreover, the Her2 level in assay [2] is 87% (inactive). Further, the differential viability (reversal) in assay [6] (H69AR cells + 2 uM doxorubicin) is 12.8% (inactive). For the same molecule, the figures for the inhibition in assay [7] and in assay [8] were -0.52% (inactive) and -3.33% (inactive), respectively.

Turning to `CC1(C)CC(=O)c2cnc(NC(=O)CSc3nc4ccccc4o3)nc2C1`, the viability in assay [1] is 96%; in assay [3] it was 96% (inactive); in assay [4] it was 81.4% (inactive); in assay [5], 105% (inactive); in assay [6] (setting [9]), 95.7%; in assay [6] (setting [10]) it was 105%. Besides, the Her2 level in assay [2] is 98.5% (inactive). The differential viability (reversal) in assay [6] (H69AR cells + 2 uM doxorubicin) was 9.52% (inactive). Besides, the inhibition in assay [7] was -4.46% (inactive); in assay [8], 0.83% (inactive).

Take `CC(=O)c1cccc(NC(=O)NCc2ccccn2)c1`: the viability is 91% in assay [1]; 91% (inactive) in assay [3]; 92% (inactive) in assay [4]; 97.6% (inactive) in assay [5]; 91.5% in assay [6] (setting [9]); 97.6% in assay [6] (setting [10]). Further, in assay [2], the Her2 level is 87% (inactive). In addition, in assay [6] (H69AR cells + 2 uM doxorubicin), the differential viability (reversal) is 6.09% (inactive). The results for the inhibition in assay [7] and in assay [8] were -4.47% (inactive) and -4.17% (inactive), respectively.

With `O=C(NC1CCCCC1)N(Cc1ccc(F)cc1)Cc1nc2ccccc2c(=O)[nH]1`, the viability is 98.5% in assay [1]; 98.5% (inactive) in assay [3]; 78.2% (inactive) in assay [4]; 100% (inactive) in assay [5]; 92.4% in assay [6] (setting [9]); 100% in assay [6] (setting [10]). Also, in assay [2], the Her2 level is 80% (inactive). Further, the differential viability (reversal) in assay [6] (H69AR cells + 2 uM doxorubicin) was 7.63% (inactive). In addition, the inhibition is -5.66% (inactive) in assay [7] and -1.83% (inactive) in assay [8].

On to `Cn1c(CN2CCOCC2)nnc1SCC(=O)NCCc1ccccc1`, for which the viability was 104% in assay [1]; 104% (inactive) in assay [3]; 73.6% (inactive) in assay [4]; 91.8% (inactive) in assay [5]; 80.4% in assay [6] (setting [9]); 91.8% in assay [6] (setting [10]). The Her2 level in assay [2] is 83% (inactive). The differential viability (reversal) in assay [6] (H69AR cells + 2 uM doxorubicin) is 11.4% (inactive). Also, the inhibition was -2.08% (inactive) in assay [7] and -2.86% (inactive) in assay [8].

Turning to `COc1ccc(CCNC(=O)c2cc(C(C)C)on2)cc1OC`, the viability in assay [1] is 95.5%; in assay [3], 95.5% (inactive); in assay [4], 96.6% (inactive); in assay [5], 93.2% (inactive); in assay [6] (setting [9]), 83.6%; in assay [6] (setting [10]), 93.2%. Also, in assay [2], the Her2 level is 101% (inactive). Moreover, in assay [6] (H69AR cells + 2 uM doxorubicin), the differential viability (reversal) was 9.6% (inactive). The inhibition in assay [7] was 0.51% (inactive); in assay [8], -0.67% (inactive).

`COC(=O)c1ccccc1NC(=O)Nc1cc(C)cc(C)n1`: the viability in assay [1] is 96%; in assay [3] it was 96% (inactive); in assay [4], 103% (inactive); in assay [5], 102% (inactive); in assay [6] (setting [9]) it was 94.8%; in assay [6] (setting [10]) it was 102%. For the same molecule, the Her2 level in assay [2] is 86% (inactive). Also, the differential viability (reversal) in assay [6] (H69AR cells + 2 uM doxorubicin) is 6.95% (inactive). The inhibition in assay [7] is -1.58% (inactive); in assay [8], -1.9% (inactive).
